Experimental data from paper PMC3059893 (Biochemistry, 2011).
Like-named read-outs stand apart in the source and are kept apart here. Peptide text beside a SMILES is read from it. * marks the point of attachment. Dansyl = CN(C)c1cccc2c(S(=O)(=O)*)cccc12

Tests used:
[1] = molecular target: Tiam1 PDZ L915F/L920V (Mus musculus, UniProt Q60610, L915F/L920V, species not given); experiment: Fluorescence anisotropy binding and double-mutant cycle, Tiam1 PDZ mutant; details: Tiam1 PDZ L915F/L920V; for Kd: fluorescence anisotropy, 25 °C
How it was run: (§1)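 Wild-type, single- and double-mutant Tiam1 PDZ (E. coli-expressed, tag-cleaved) were each titrated into 1 μM dansylated peptide at 25 °C. Anisotropy read at ex 340/em 550 nm; Kd from hyperbolic fit, ≥3 independent runs. ΔG = RT ln Kd at 298.15 K. Coupling energy ΔΔΔGint = (ΔGWT − ΔGM1) − (ΔGM2 − ΔGDM), with errors propagated by standard methods.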

[2] = system: Tiam1 PDZ L915F/L920V; experiment: as above; details: for ΔΔΔGint (pair-wise coupling free energy): double-mutant cycle L915/L920 (S0 pocket); for Σ singles: sum of ΔΔGb of single mutants L915F and L920V; for ΔΔGb: ΔGb(mutant) − ΔGb(wild-type), L915F/L920V
How it was run: as §1

[3] = molecular target: Tiam1 PDZ L911M (Homo sapiens, UniProt Q13009, L911M); experiment: Fluorescence anisotropy binding, Tiam1 PDZ mutant; details: for ΔΔGb: ΔGb(mutant) − ΔGb(wild-type), L911M
How it was run: (§2)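 Purified PDZ domains were titrated from a 1.5 mM stock into 1 μM N-terminally dansylated peptide at 25 °C in a stirred cuvette. Proteins were expressed in E. coli BL21(DE3), purified by Ni-chelate and size-exclusion chromatography, and His6-tag cleaved by TEV; Tiam2 is mouse residues 809–994; mutants made by site-directed mutagenesis. Anisotropy ex 340/em 550 nm, buffer-blank corrected. Kd from hyperbolic fit, mean of ≥3 independent runs; ΔG = RT ln Kd (298.15 K).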

[4] = molecular target: Tiam1 PDZ L920V (Homo sapiens, UniProt Q13009, L920V); experiment: Fluorescence anisotropy binding, Tiam1 PDZ mutant; details: for ΔΔGb: ΔGb(mutant) − ΔGb(wild-type)
How it was run: as §2

[5] = molecular target: Tiam1 PDZ QM (L911M/K912E/L915F/L920V) (Homo sapiens, UniProt Q13009, K912E/L911M/L915F/L920V); experiment: Fluorescence anisotropy binding, Tiam1 PDZ quadruple mutant; details: for ΔGb: Tiam1 PDZ QM
How it was run: as §2

[6] = system: Tiam1 PDZ QM (L911M/K912E/L915F/L920V); experiment: as above; details: for ΔΔGb: ΔGb(mutant) − ΔGb(wild-type), QM
How it was run: as §2

[7] = system: Tiam1 PDZ L911M/K912E; experiment: Fluorescence anisotropy binding and double-mutant cycle, Tiam1 PDZ mutant; details: for ΔΔΔGint (pair-wise coupling free energy): double-mutant cycle L911/K912 (S-2 pocket); for Σ singles: sum of ΔΔGb of single mutants L911M and K912E; for ΔΔGb: ΔGb(mutant) − ΔGb(wild-type), L911M/K912E
How it was run: as §1

[8] = molecular target: Tiam1 PDZ L911M/K912E (Mus musculus, UniProt Q60610, L911M/K912E, species not given); experiment: as above; details: Tiam1 PDZ L911M/K912E; for Kd: fluorescence anisotropy, 25 °C
How it was run: as §1

[9] = molecular target: Tiam1 PDZ domain (wild-type) (Homo sapiens, UniProt Q13009); experiment: Equilibrium fluorescence anisotropy binding of dansylated peptides
How it was run: as §2

[10] = molecular target: Tiam1 PDZ L915F (Homo sapiens, UniProt Q13009, L915F); experiment: Fluorescence anisotropy binding, Tiam1 PDZ mutant; details: for ΔΔGb: ΔGb(mutant) − ΔGb(wild-type), L915F
How it was run: as §2

[11] = molecular target: T1, Tiam2 PDZ domain (Mus musculus, UniProt Q6ZPF3); experiment: Equilibrium fluorescence anisotropy binding of dansylated peptides
T1 sequence (Q6ZPF3 908-997 limits assumed): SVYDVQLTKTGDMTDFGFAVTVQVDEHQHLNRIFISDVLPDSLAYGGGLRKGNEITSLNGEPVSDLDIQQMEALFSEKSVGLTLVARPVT
How it was run: as §2

[12] = molecular target: Tiam1 PDZ K912E (Homo sapiens, UniProt Q13009, K912E); experiment: Fluorescence anisotropy binding, Tiam1 PDZ mutant; details: for ΔΔGb: ΔGb(mutant) − ΔGb(wild-type), K912E
How it was run: as §2

Tiam1 PDZ K912E, sequence (Q13009 841-930 K912E limits assumed): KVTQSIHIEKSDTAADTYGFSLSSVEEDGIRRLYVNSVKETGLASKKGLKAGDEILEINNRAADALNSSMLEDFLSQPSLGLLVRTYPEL
Tiam1 PDZ L911M, sequence (Q13009 841-930 L911M limits assumed): as the sequence (Q13009 841-930 K912E limits assumed) above, with L71M, E72K counted along it
Tiam1 PDZ L915F/L920V (Mus musculus, UniProt Q60610, L915F/L920V, species not given), sequence (Q60610 2-1591 L915F/L920V): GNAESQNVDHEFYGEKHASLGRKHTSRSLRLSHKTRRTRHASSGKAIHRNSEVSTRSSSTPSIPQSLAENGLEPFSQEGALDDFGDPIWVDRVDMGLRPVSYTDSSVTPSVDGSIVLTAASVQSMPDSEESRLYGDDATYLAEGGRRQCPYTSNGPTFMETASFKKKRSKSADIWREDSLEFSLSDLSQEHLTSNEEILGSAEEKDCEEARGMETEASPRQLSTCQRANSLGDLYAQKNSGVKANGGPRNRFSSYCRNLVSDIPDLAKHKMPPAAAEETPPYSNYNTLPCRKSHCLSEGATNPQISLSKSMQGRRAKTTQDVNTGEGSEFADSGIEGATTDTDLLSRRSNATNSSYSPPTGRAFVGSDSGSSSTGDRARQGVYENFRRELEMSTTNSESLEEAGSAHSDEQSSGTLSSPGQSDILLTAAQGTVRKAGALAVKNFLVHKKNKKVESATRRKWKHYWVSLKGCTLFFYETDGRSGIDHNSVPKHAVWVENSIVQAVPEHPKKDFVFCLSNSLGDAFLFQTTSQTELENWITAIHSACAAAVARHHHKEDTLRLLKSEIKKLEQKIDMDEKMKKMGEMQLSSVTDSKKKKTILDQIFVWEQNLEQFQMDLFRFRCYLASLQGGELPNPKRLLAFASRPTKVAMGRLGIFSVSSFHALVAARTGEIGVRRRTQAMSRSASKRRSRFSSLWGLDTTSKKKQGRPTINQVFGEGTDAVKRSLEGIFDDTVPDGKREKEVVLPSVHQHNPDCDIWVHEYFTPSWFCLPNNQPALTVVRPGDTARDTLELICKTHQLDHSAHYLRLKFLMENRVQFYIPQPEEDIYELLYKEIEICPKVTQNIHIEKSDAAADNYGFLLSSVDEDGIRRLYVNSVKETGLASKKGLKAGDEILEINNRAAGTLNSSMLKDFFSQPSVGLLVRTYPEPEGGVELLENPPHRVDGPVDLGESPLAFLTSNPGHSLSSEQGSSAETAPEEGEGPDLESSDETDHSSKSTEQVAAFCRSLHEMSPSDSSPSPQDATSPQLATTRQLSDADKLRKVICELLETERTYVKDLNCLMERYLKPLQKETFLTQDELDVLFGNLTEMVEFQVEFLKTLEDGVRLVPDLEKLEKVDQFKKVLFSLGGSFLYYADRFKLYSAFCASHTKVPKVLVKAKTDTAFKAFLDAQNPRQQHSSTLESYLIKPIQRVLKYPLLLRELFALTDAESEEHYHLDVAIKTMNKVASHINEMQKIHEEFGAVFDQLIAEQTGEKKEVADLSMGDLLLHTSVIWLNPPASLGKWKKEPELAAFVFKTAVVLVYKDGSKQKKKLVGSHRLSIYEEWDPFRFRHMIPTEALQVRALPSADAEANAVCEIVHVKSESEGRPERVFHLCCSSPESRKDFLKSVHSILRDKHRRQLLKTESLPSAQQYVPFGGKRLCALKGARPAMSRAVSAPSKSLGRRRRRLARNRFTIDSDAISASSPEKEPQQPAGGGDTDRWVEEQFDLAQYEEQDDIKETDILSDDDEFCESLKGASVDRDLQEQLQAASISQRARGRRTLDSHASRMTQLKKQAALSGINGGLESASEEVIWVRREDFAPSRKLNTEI
Tiam1 PDZ QM (L911M/K912E/L915F/L920V) (Homo sapiens, UniProt Q13009, K912E/L911M/L915F/L920V), sequence (Q13009 841-930 L911M/K912E/L915F/L920V limits assumed): as the sequence (Q13009 841-930 K912E limits assumed) above, with L71M, L75F, L80V counted along it
Tiam1 PDZ L920V, sequence (Q13009 841-930 L920V limits assumed): as the sequence (Q13009 841-930 K912E limits assumed) above, with E72K, L80V counted along it
Tiam1 PDZ domain (wild-type), sequence (Q13009 841-930 limits assumed): as the sequence (Q13009 841-930 K912E limits assumed) above, with E72K counted along it
Tiam1 PDZ L915F, sequence (Q13009 841-930 L915F limits assumed): as the sequence (Q13009 841-930 K912E limits assumed) above, with E72K, L75F counted along it
Tiam1 PDZ L911M/K912E (Mus musculus, UniProt Q60610, L911M/K912E, species not given), sequence (Q60610 2-1591 L911M/K912E): as the sequence (Q60610 2-1591 L915F/L920V) above, with L910M, K911E, F914L, V919L counted along it

Row | ΔGb [1] [kcal/mol] | Kd [1] [µM] | ΔΔΔGint (pair-wise coupling free energy) [2] [kcal/mol] | Σ singles [2] [kcal/mol] | Kd [3] [µM] | ΔGb ([3]; Tiam1 PDZ L911M) [kcal/mol] | ΔΔGb [3] [kcal/mol] | Kd [4] [µM] | ΔGb ([4]; Tiam1 PDZ L920V) [kcal/mol] | ΔΔGb ([4]; L920V) [kcal/mol] | Kd [5] [µM] | ΔGb [5] [kcal/mol] | fold higher Kd than Tiam2 PDZ domain ([6]; QM vs Tiam2 PDZ) [fold] | ΔΔGb [6] [kcal/mol] | ΔΔΔGint (pair-wise coupling free energy) [7] [kcal/mol] | Σ singles [7] [kcal/mol] | ΔΔGb [7] [kcal/mol] | ΔGb [8] [kcal/mol] | Kd [8] [µM] | Kd [11] [µM] | Compound | further results
1 | -5.61 ± 0.04 | 76.5 ± 3.4 | 0.38 ± 0.10 | 0.36 ± 0.06 | 14 ± 0.3 | -6.61 ± 0.01 | -0.18 ± 0.02 | 10.8 ± 0.6 | -6.77 ± 0.03 | -0.33 ± 0.04 | 18.3 ± 0.3 | -6.46 ± 0.01 | 5 | -0.02 ± 0.02 | -0.25 ± 0.04 | 0.49 ± 0.04 | 0.24 ± 0.02 | -6.19 ± 0.02 | 28.9 ± 0.9 | 3.4 ± 0.3 | CN(C)c1cccc2c(S(=O)(=O)N[C@@H](CCC(=O)O)C(=O)N[C@@H](CC(N)=O)C(=O)N[C@@H](CCC(N)=O)C(=O)N[C@@H](CCCCN)C(=O)N[C@@H](CCC(=O)O)C(=O)N[C@@H](Cc3ccc(O)cc3)C(=O)N[C@@H](Cc3ccccc3)C(=O)N[C@@H](Cc3ccccc3)C(=O)O)cccc12 [Caspr4] (Dansyl-ENQKEYFF-OH) | fold decrease in Kd vs wild-type Tiam1 PDZ ([4]; L920V): ~2 fold; ΔGb ([9]; wild-type Tiam1 PDZ, ΔG = RT ln(Kd), T 298.15 K): -6.43 ± 0.01 kcal/mol; Kd [10]: 61 ± 4 µM; ΔGb ([10]; Tiam1 PDZ L915F): -5.74 ± 0.04 kcal/mol; ΔΔGb [10]: 0.69 ± 0.04 kcal/mol; fold lower Kd for Tiam2 PDZ than for Tiam1 PDZ ([11]; Tiam2 vs Tiam1 PDZ): ~6 fold; Kd [12]: 58.6 ± 4.1 µM; ΔGb ([12]; Tiam1 PDZ K912E): -5.77 ± 0.04 kcal/mol; ΔΔGb [12]: 0.67 ± 0.04 kcal/mol
2 |  |  |  |  |  |  |  |  |  |  |  |  |  |  |  |  |  |  |  | 24.1 ± 7.1 | C[C@H](NC(=O)[C@H](Cc1ccc(O)cc1)NC(=O)[C@H](Cc1ccc(O)cc1)NC(=O)[C@H](CCC(=O)O)NC(=O)[C@H](CCCCN)NC(=O)[C@H](CCCNC(=N)N)NC(=O)[C@H](CO)NC(=O)[C@H](CO)NS(=O)(=O)c1cccc2c(N(C)C)cccc12)C(=O)O [Model, reference compound] (Dansyl-SSRKEYYA-OH) | 
3 | -5.15 ± 0.07 | 166 ± 12 |  |  |  |  |  |  |  |  | 46 ± 2 | -5.91 ± 0.04 | 9 | -2.30 ± 0.10 |  |  | -1.30 ± 0.30 | -4.90 ± 0.30 | 270 ± 150 | 5 ± 0.2 | CC(C)[C@H](NC(=O)[C@H](Cc1ccc(O)cc1)NC(=O)[C@H](Cc1ccc(O)cc1)NC(=O)[C@H](CCC(=O)O)NC(=O)[C@H](CCCCN)NC(=O)[C@H](CC(=O)O)NC(=O)[C@H](CCCCN)NC(=O)[C@H](CC(N)=O)NS(=O)(=O)c1cccc2c(N(C)C)cccc12)C(=O)O [Neurexin1] (Dansyl-NKDKEYYV-OH) | ΔΔGb [2]: -1.58 ± 0.10 kcal/mol; Kd ([3]; Tiam1 PDZ L911M, fluorescence anisotropy, 25 °C): bound very weakly; Kd ([4]; Tiam1 PDZ L920V, fluorescence anisotropy, 25 °C): too weak to allow for reliable measurement; Kd ([10]; Tiam1 PDZ L915F, fluorescence anisotropy, 25 °C): too weak to allow for reliable measurement; Kd ([12]; Tiam1 PDZ K912E, fluorescence anisotropy, 25 °C): bound very weakly
4 | -4.91 ± 0.08 | 250 ± 20 | 0.36 ± 0.13 | 0.96 ± 0.07 | 34.7 ± 0.7 | -6.08 ± 0.01 | 0.15 ± 0.02 | 46 ± 3 | -5.92 ± 0.03 | 0.31 ± 0.04 | 122 ± 8 | -5.33 ± 0.04 |  | 0.89 ± 0.04 | 0.07 ± 0.13 | 1.13 ± 0.09 | 1.20 ± 0.10 | -5.00 ± 0.10 | 211 ± 36 | 200 ± 20 | C[C@H](NC(=O)[C@H](Cc1ccc(O)cc1)NC(=O)[C@H](Cc1ccccc1)NC(=O)[C@H](CCC(=O)O)NC(=O)[C@H](CCC(=O)O)NC(=O)[C@H](CCC(N)=O)NC(=O)[C@H](CCCCN)NC(=O)[C@@H](NS(=O)(=O)c1cccc2c(N(C)C)cccc12)[C@@H](C)O)C(=O)O [Syndecan1] (Dansyl-TKQEEFYA-OH) | ΔΔGb [2]: 1.32 ± 0.09 kcal/mol; fold lower Kd than Tiam2 PDZ domain ([6]; QM vs Tiam2 PDZ): 1.6 fold; Kd [10]: 81 ± 7 µM; ΔGb ([10]; Tiam1 PDZ L915F): -5.58 ± 0.05 kcal/mol; ΔΔGb [10]: 0.65 ± 0.06 kcal/mol; Kd [12]: 140 ± 20 µM; ΔGb ([12]; Tiam1 PDZ K912E): -5.25 ± 0.08 kcal/mol; ΔΔGb [12]: 0.98 ± 0.09 kcal/mol

Second part, the molecule before the results:

Row | Compound | ΔGb [1] [kcal/mol] | Kd [1] [µM] | ΔΔΔGint (pair-wise coupling free energy) [2] [kcal/mol] | Σ singles [2] [kcal/mol] | Kd [3] [µM] | ΔGb ([3]; Tiam1 PDZ L911M) [kcal/mol] | ΔΔGb [3] [kcal/mol] | Kd [4] [µM] | ΔGb ([4]; Tiam1 PDZ L920V) [kcal/mol] | ΔΔGb ([4]; L920V) [kcal/mol] | Kd [5] [µM] | ΔGb [5] [kcal/mol] | fold higher Kd than Tiam2 PDZ domain ([6]; QM vs Tiam2 PDZ) [fold] | ΔΔGb [6] [kcal/mol] | ΔΔΔGint (pair-wise coupling free energy) [7] [kcal/mol] | Σ singles [7] [kcal/mol] | ΔΔGb [7] [kcal/mol] | ΔGb [8] [kcal/mol] | Kd [8] [µM] | Kd [11] [µM] | further results
5 | C[C@H](NC(=O)[C@H](CCCNC(=N)N)NC(=O)[C@H](Cc1ccc(O)cc1)NC(=O)[C@H](CCCNC(=N)N)NC(=O)[C@H](Cc1ccc(O)cc1)NC(=O)[C@H](C)NC(=O)[C@H](C)NC(=O)[C@H](Cc1ccc(O)cc1)NS(=O)(=O)c1cccc2c(N(C)C)cccc12)C(=O)O [Tiam1 peptide 1 (Group I)] (Dansyl-YAAYRYRA-OH) |  |  |  |  |  |  |  |  |  |  |  |  |  |  |  |  |  |  |  | 22.5 ± 1.1 | Kd [9]: > 250 µM
6 | C[C@H](NC(=O)[C@H](Cc1c[nH]c2ccccc12)NC(=O)[C@H](Cc1ccc(O)cc1)NC(=O)[C@H](CCCCN)NC(=O)[C@H](CCC(=O)O)NC(=O)[C@H](C)NC(=O)[C@H](C)NC(=O)[C@H](Cc1ccc(O)cc1)NS(=O)(=O)c1cccc2c(N(C)C)cccc12)C(=O)O [Tiam1 peptide 2 (Group I)] (Dansyl-YAAEKYWA-OH) |  |  |  |  |  |  |  |  |  |  |  |  |  |  |  |  |  |  |  | 10.9 ± 0.4 | Kd [9]: 90.3 ± 8.3 µM
